Source: ChEMBL document CHEMBL1121925, “Isoxicam and related 4-hydroxy-N-isoxazolyl-2H-1,2-benzothiazine-3-carboxamide 1,1-dioxides. Potent nonsteroidal antiinflammatory agents” (1982)
Active and inactive are the calls of the source. No cut-off for these calls is given here.

Columns and labels:
Rattus norvegicus [1] = assay: Antiinflammatory activity was assessed in carrageenan-induced rat paw edema(CIRPE) test after po administration; Inactive at 100 mg/kg; format: functional, organism-based; design: dose 100 mg/kg
Method in brief: (§1)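 Male Charles-River rats, groups of 8–10; compound given orally as aqueous suspension, then 1 h later 0.05 mL of 1% carrageenin in 0.9% saline injected into plantar left hind paw. Injected and uninjected paw volumes measured 3 h later by mercury displacement to the lateral malleolus mark; difference compared statistically between treated and control groups at oral screening dose.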

Rattus norvegicus [2] = assay: Antiinflammatory activity was assessed in carrageenan-induced rat paw edema(CIRPE) test after po administration; format: functional; conditions: read-out: MED; method in brief: as §1
Rattus norvegicus [3] = assay: Antiinflammatory activity was assessed in prophylactic adjuvant induced polyarthritis(AIP) test after po administration.; format: functional; conditions: read-out: MED
Method in brief: (§2)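 Male Charles-River-Lewis rats (150 ± 10 g), groups of 10. Day 1: heat-killed Mycobacterium butyricum in light mineral oil (250 μg/0.05 mL) injected into left hind paw. Dosing on days 1–20; sacrifice day 21, hind paw weights recorded; change taken as difference between day 1 and day 21.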

Rattus norvegicus [4] = assay: Antiinflammatory activity was assessed in therapeutic adjuvant induced polyarthritis(AIP) test after po administration.; format: functional; conditions: read-out: MED
Method in brief: (§3)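 Male Charles-River-Lewis rats (150 ± 10 g) injected day 1 in left hind paw with heat-killed Mycobacterium butyricum in mineral oil (250 μg/0.05 mL). Day 14, only responders (lesions in both hind paws) randomized into groups of 10, treated days 14–27, sacrificed day 28; hind paw weight change from day 14 to day 28.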

Rattus norvegicus [5] = assay: Antiinflammatory activity was assessed in prophylactic adjuvant induced polyarthritis(AIP) test after po administration; format: functional; conditions: for minimal effective dose: Rattus norvegicus, po, read-out: MED; method in brief: as §2
Rattus norvegicus [6] = assay: Antiinflammatory activity was assessed in therapeutic adjuvant induced polyarthritis(AIP) test after po administration; format: functional; conditions: read-out: MED; method in brief: as §3

Row | SMILES | MED (Rattus norvegicus [1]) | minimal effective dose (Rattus norvegicus [2]) | further results
1 | Cc1cc(NC(=O)CNS(=O)(=O)c2ccccc2C(=O)O)no1 | inactive |  | 
2 | Cc1cc(NC(=O)CC(=O)c2ccccc2S(=O)(=O)N(C)C)no1 | inactive |  | 
3 | COc1ccc2c(c1)c(CC(=O)O)c(C)n2C(=O)c1ccc(Cl)cc1 [INDOMETHACIN] |  | 0.37 mg/kg | minimal effective dose (Rattus norvegicus [3]): 0.39 mg/kg; minimal effective dose (Rattus norvegicus [4]): 0.39 mg/kg
4 | CC(=O)Oc1ccccc1C(=O)O [ASPIRIN] |  | 100 mg/kg | 
5 | CCCCC1C(=O)N(c2ccccc2)N(c2ccccc2)C1=O [PHENYLBUTAZONE] |  | 37.5 mg/kg | MED (Rattus norvegicus [5]): 1.56 mg/kg; minimal effective dose (Rattus norvegicus [5]): 1.56 mg/kg
6 | Cc1cc(NC(=O)C2=C(O)c3ccccc3S(=O)(=O)N2C)no1 [ISOXICAM] |  | 12.5 mg/kg | minimal effective dose (Rattus norvegicus [6]): 1.56 mg/kg; minimal effective dose (Rattus norvegicus [5]): 1.56 mg/kg
7 | CC(=O)Cc1noc(C2=C(O)c3ccccc3S(=O)(=O)N2)n1 | inactive |  | 
8 | CC(=O)Cc1noc(C2=C(O)c3ccccc3S(=O)(=O)N2C)n1 | inactive |  | 
